# Assay results published in PubChem BioAssay.
# Calls of active or inactive are those of the source.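 How the source made its calls, unless noted: active means inhibition above 20% together with a positive visual image hit; inconclusive means visual image hit but inhibition not above 20%; inactive means no visual image hit.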
# Key:
# [1] = inhibitors of TNFa-induced NFkB p65 translocation, primary screen, imaging, HUVEC, MLSMR starter and 10KST1 sets (AID 438); details: HUVEC TNFa-induced p65 nuclear translocation; cell count: measured here: nuclei count (cytotoxicity indicator), at 2.08 µM; inhibition: at 2 µM, stronger effect = higher value, 0% TNFa-plus-vehicle, 100% no-TNFa wells;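 further: compound added about 3h40 before a 20 min TNFalpha stimulation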;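 on inhibition: signal is the nuclear over cytoplasmic p65 intensity ratio per well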
# [2] = inhibitors of mutant huntingtin aggregation, primary screen, imaging, exon1htt(103Q)mCFP cells, high-content imaging (AID 483;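 active means visual image review flags a hit and inhibition of aggregation exceeds 20%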;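 further: compound exposure lasted 3 days before fixation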;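 on nuclei count: percent of the per-plate median nuclei count of sample wells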); details: exon1htt(103Q)mCFP cell line, aggregate imaging, at 2 µM; inhibition of aggregation: stronger effect = higher value; nuclei count: measured here: cell count, toxicity
# [3] = inhibitors of E-selectin induction by TNFa, primary screen, imaging, HUVEC, immunofluorescence, MLSMR starter and 10KST1 sets (AID 487;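 active means visually confirmed hit in the image check and inhibition above 20%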;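 on inhibition: signal is fraction of cell area covered by stained E-selectin grains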;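 on nuclei count: 100% = median nuclei count of all wells on the same plate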); details: HUVEC TNFalpha-induced E-selectin immunofluorescence imaging, at 2 µM; inhibition: stronger effect = higher value; nuclei count: measured here: cell number, toxicity
# [4] = target: Voltage-gated potassium channel subunit beta-2 (Rattus norvegicus) (UniProt P62483); assay: KvBeta enzyme negative modulators, primary screen, biochemical, NADPH fluorescence (AID 622;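 active means fluorescence slope higher than the sample average by over 3 SD, cut at about -0.22 in these data, passing the limit was not always enough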;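 further: slope of raw intensity against log time taken from 70 to 1610 s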); details: recombinant KvBeta, 4-cyanobenzaldehyde reduction, at 10 µM, stronger effect = higher value
# [5] = target: Voltage-gated potassium channel subunit beta-2 (Rattus norvegicus) (UniProt P62483); assay: KvBeta positive modulators, primary screen, biochemical, NADPH fluorescence (AID 623;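 active means NADPH fluorescence slope more negative than the mean of all samples by about 3 SD, 99.7% confidence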;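 further: fluorescence intensity change per second fitted from 20 to 320 s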); details: Recombinant KvBeta, NADPH fluorescence decrease slope, 10 min; at 10 µM; stronger effect = lower value
# [6] = target: Muscarinic acetylcholine receptor M4 (Homo sapiens) (UniProt P08173); assay: compounds altering M4/GIRK thallium flux, either direction, primary screen, M4 allosteric agonist project, cell-based, HEK293 M4/GIRK, BTC-AM (AID 625;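 active means fluorescence slope after compound addition differing from the mean of all tested samples at 99.7% confidence, mostly higher but some lower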;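 further: thallium influx through GIRK channels coupled to M4 in HEK293 cells with BTC-AM dye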); details: at 10 µM, actives lie on both sides
# Procedure, shortened: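 System: HEK293 cells with M4 receptor and GIRK channels | Incubation: Cells overnight at 37 °C, BTC-AM loading 1 h, reads 2 min total | Technique: Kinetic BTC-AM fluorescence sampled at 1 Hz, 10 s pre-addition baseline | Measure: Post-addition slope, 15–24 s, of baseline-normalized fluorescence | Control set: Carbachol positive, DMSO negative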
# [7] = inhibitors of Sendai virus-induced IRF3 signaling, primary screen, TLR/RLR signaling modifier project, cell-based, Sendai virus stimulus, luciferase, 10K MLSCN set (AID 602276;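 active means inhibition at or above 50% at 10 µM; inactive means inhibition below 50%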;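 further: firefly luciferase from ISG56 promoter only with Renilla not read in this screen; 0% = Sendai virus plus DMSO and 100% = medium plus DMSO without virus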); details: HEK293 RL24 IRF3 luciferase reporter, at 10 µM, stronger effect = higher value
# [8] = inhibitors of poly I:C-induced TLR3 signaling, primary screen, cell-based, poly I:C stimulus, luciferase, 10K MLSCN set (AID 602277;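 active means inhibition of the reporter signal at or above 50%; inactive means inhibition below 50%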); details: HEK293-TLR3 RL24 IRF3 luciferase reporter, at 10 µM, stronger effect = higher value
# Sequence of Muscarinic acetylcholine receptor M4 (Homo sapiens) (P08173 whole entry, looked up): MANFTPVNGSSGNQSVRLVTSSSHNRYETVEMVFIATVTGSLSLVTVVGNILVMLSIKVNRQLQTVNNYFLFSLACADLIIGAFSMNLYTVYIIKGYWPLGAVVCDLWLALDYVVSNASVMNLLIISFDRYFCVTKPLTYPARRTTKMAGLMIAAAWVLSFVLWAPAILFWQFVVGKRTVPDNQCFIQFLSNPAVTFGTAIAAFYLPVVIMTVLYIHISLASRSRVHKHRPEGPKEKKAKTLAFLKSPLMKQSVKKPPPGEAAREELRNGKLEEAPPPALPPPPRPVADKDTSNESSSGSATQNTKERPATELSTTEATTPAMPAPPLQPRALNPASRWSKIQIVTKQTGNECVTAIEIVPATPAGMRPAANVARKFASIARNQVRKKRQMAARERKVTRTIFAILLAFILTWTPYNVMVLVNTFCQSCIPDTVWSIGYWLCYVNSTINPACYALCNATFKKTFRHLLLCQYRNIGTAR
# Sequence of Voltage-gated potassium channel subunit beta-2 (Rattus norvegicus) (P62483 whole entry, looked up): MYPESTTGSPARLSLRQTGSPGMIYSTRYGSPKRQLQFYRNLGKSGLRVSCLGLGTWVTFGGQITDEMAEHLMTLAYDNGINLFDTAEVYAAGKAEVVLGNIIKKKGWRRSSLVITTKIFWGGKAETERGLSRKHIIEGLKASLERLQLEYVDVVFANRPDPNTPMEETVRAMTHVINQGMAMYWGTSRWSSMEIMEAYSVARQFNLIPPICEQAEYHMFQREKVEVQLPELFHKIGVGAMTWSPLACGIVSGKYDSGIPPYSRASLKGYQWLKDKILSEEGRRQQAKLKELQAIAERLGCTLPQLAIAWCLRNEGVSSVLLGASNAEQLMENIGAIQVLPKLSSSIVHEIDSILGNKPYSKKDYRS
structure (smiles),measurement,setting,value
c1ccc(-c2cc(-c3nc(-c4ccccn4)no3)c3ccccc3n2)cc1,cell count,[1],469
same,inhibition,[1],7.6% (inactive)
same,inhibition of aggregation,[2],-4.3% (inactive)
same,nuclei count,[2],101%
same,inhibition,[3],-171% (inactive)
same,nuclei count,[3],140%
same,fluorescence slope,[4],-0.265 (inactive)
same,NADPH fluorescence slope,[5],-8.8e-06 (inactive)
same,fluorescence slope,[6],0.0088 (inactive)
same,inhibition,[7],0.406% (inactive)
same,inhibition,[8],-37.7% (inactive)
O=C(Nc1cc(C(F)(F)F)ccc1Cl)c1cc(C2CC2)on1,cell count,[1],404
same,inhibition,[1],-3.9% (inactive)
same,inhibition of aggregation,[2],-8.1% (inactive)
same,nuclei count,[2],102%
same,inhibition,[3],-25.8% (inactive)
same,nuclei count,[3],61.5%
same,fluorescence slope,[4],-0.45 (inactive)
same,NADPH fluorescence slope,[5],-5.4e-05 (inactive)
same,fluorescence slope,[6],0.00518 (inactive)
same,inhibition,[7],21.5% (inactive)
same,inhibition,[8],27.4% (inactive)
Cc1c(NC(=O)C(C)OC(=O)C(NC(=O)c2ccco2)C(C)C)c(=O)n(-c2ccccc2)n1C (centres undefined),cell count,[1],419
same,inhibition,[1],-8% (inactive)
same,inhibition of aggregation,[2],-12.5% (inactive)
same,nuclei count,[2],105%
same,inhibition,[3],-25.3% (inactive)
same,nuclei count,[3],106%
same,fluorescence slope,[4],-0.276 (inactive)
same,NADPH fluorescence slope,[5],-5.3e-05 (inactive)
same,fluorescence slope,[6],0.00712 (inactive)
same,inhibition,[7],10.2% (inactive)
same,inhibition,[8],14.1% (inactive)
Cc1ccc(Cn2c(C(=O)NCCCN3CCOCC3)cc3sccc32)cc1,cell count,[1],765
same,inhibition,[1],-5.9% (inactive)
same,inhibition of aggregation,[2],-85.9% (inactive)
same,nuclei count,[2],111%
same,inhibition,[3],-218% (inactive)
same,nuclei count,[3],118%
same,fluorescence slope,[4],-0.486 (inactive)
same,NADPH fluorescence slope,[5],1.1e-05 (inactive)
same,fluorescence slope,[6],0.00431 (inactive)
same,inhibition,[7],14.1% (inactive)
same,inhibition,[8],31.6% (inactive)
Cc1cnc(-c2nnc(N(C)C(=O)C3CCOC3)s2)cn1 (centres undefined),cell count,[1],340
same,inhibition,[1],-12.1% (inactive)
same,inhibition of aggregation,[2],26.6% (inactive)
same,nuclei count,[2],79%
same,inhibition,[3],41.6% (inactive)
same,nuclei count,[3],88.5%
same,fluorescence slope,[4],-0.552 (inactive)
same,NADPH fluorescence slope,[5],-6.2e-06 (inactive)
same,fluorescence slope,[6],0.00481 (inactive)
same,inhibition,[7],-2.32% (inactive)
same,inhibition,[8],-11.8% (inactive)
CCOC(=O)c1oc2ccccc2c1CSc1nnnn1-c1ccc(OC)cc1,cell count,[1],381
same,inhibition,[1],-7.7% (inactive)
same,inhibition of aggregation,[2],6.8% (inactive)
same,nuclei count,[2],95.4%
same,inhibition,[3],-102% (inactive)
same,nuclei count,[3],110%
same,fluorescence slope,[4],-0.54 (inactive)
same,NADPH fluorescence slope,[5],-4.1e-05 (inactive)
same,fluorescence slope,[6],0.00514 (inactive)
same,inhibition,[7],25.7% (inactive)
same,inhibition,[8],30.2% (inactive)
CS(=O)(=O)Nc1ccc(C(=O)NCCc2ccccc2)cc1,cell count,[1],342
same,inhibition,[1],-2% (inactive)
same,inhibition of aggregation,[2],-9.2% (inactive)
same,nuclei count,[2],108%
same,inhibition,[3],-69% (inactive)
same,nuclei count,[3],125%
same,fluorescence slope,[4],-0.535 (inactive)
same,NADPH fluorescence slope,[5],-1.7e-06 (inactive)
same,fluorescence slope,[6],0.00454 (inactive)
same,inhibition,[7],-13.2% (inactive)
same,inhibition,[8],-40.3% (inactive)
CCOCCCNC(=O)c1c[nH]c2ccc(S(=O)(=O)Nc3cccc(OC)c3)cc2c1=O,cell count,[1],337
same,inhibition,[1],-3.1% (inactive)
same,inhibition of aggregation,[2],-12.3% (inactive)
same,nuclei count,[2],99.2%
same,inhibition,[3],-85.4% (inactive)
same,nuclei count,[3],105%
same,fluorescence slope,[4],-0.599 (inactive)
same,NADPH fluorescence slope,[5],-3.6e-05 (inactive)
same,fluorescence slope,[6],0.00605 (inactive)
same,inhibition,[7],0.375% (inactive)
same,inhibition,[8],0.559% (inactive)
Cc1cc(C)c(S(=O)(=O)N(C)CC(N)=O)c(C)c1,cell count,[1],320
same,inhibition,[1],5.1% (inactive)
same,inhibition of aggregation,[2],-7.6% (inactive)
same,nuclei count,[2],103%
same,inhibition,[3],-60.9% (inactive)
same,nuclei count,[3],111%
same,fluorescence slope,[4],-0.489 (inactive)
same,NADPH fluorescence slope,[5],4.3e-05 (inactive)
same,fluorescence slope,[6],0.00514 (inactive)
same,inhibition,[7],-4.02% (inactive)
same,inhibition,[8],-17.9% (inactive)
COc1ccc(OCCCC(=O)Nc2ccc3c(c2)OCCO3)cc1,cell count,[1],467
same,inhibition,[1],10.1% (inactive)
same,inhibition of aggregation,[2],-6.5% (inactive)
same,nuclei count,[2],104%
same,inhibition,[3],-237% (inactive)
same,nuclei count,[3],140%
same,fluorescence slope,[4],-0.299 (inactive)
same,NADPH fluorescence slope,[5],-2.2e-05 (inactive)
same,fluorescence slope,[6],0.00647 (inactive)
same,inhibition,[7],-5.01% (inactive)
same,inhibition,[8],-17.3% (inactive)
Cc1ccc(-n2c(Cc3cccn3C)nnc2SCC(=O)NCc2ccc3c(c2)OCO3)cc1,cell count,[1],567
same,inhibition,[1],-12.9% (inactive)
same,inhibition of aggregation,[2],-10.3% (inactive)
same,nuclei count,[2],103%
same,inhibition,[3],-53.4% (inactive)
same,nuclei count,[3],82.3%
same,fluorescence slope,[4],-0.419 (inactive)
same,NADPH fluorescence slope,[5],2.3e-05 (inactive)
same,fluorescence slope,[6],0.00714 (inactive)
same,inhibition,[7],18.7% (inactive)
same,inhibition,[8],26.7% (inactive)
CCCOc1ccc(C2C(C(=O)c3ccc(C)o3)=C(O)C(=O)N2Cc2cccnc2)cc1 (centres undefined),cell count,[1],755
same,inhibition,[1],-2.8% (inactive)
same,inhibition of aggregation,[2],-9.2% (inactive)
same,nuclei count,[2],105%
same,inhibition,[3],35.3% (inactive)
same,nuclei count,[3],107%
same,fluorescence slope,[4],-0.495 (inactive)
same,NADPH fluorescence slope,[5],9.3e-06 (inactive)
same,fluorescence slope,[6],0.00434 (inactive)
same,inhibition,[7],9.82% (inactive)
same,inhibition,[8],3.74% (inactive)
CCOC(=O)c1ccc(NC(=O)CC2SC(=NC)N(C)C2=O)cc1 (centres undefined),cell count,[1],401
same,inhibition,[1],14.6% (inactive)
same,inhibition of aggregation,[2],-8.2% (inactive)
same,nuclei count,[2],103%
same,inhibition,[3],-14.5% (inactive)
same,nuclei count,[3],110%
same,fluorescence slope,[4],-0.48 (inactive)
same,NADPH fluorescence slope,[5],-5.8e-05 (inactive)
same,fluorescence slope,[6],0.00547 (inactive)
same,inhibition,[7],13.7% (inactive)
same,inhibition,[8],17.7% (inactive)
Cc1c(C(=O)NCc2ccccn2)oc2ccccc12,cell count,[1],328
same,inhibition,[1],-4.1% (inactive)
same,inhibition of aggregation,[2],-3.8% (inactive)
same,nuclei count,[2],86%
same,inhibition,[3],44.5% (inactive)
same,nuclei count,[3],49.4%
same,fluorescence slope,[4],-0.514 (inactive)
same,NADPH fluorescence slope,[5],8.6e-06 (inactive)
same,fluorescence slope,[6],0.00478 (inactive)
same,inhibition,[7],-29.5% (inactive)
same,inhibition,[8],-79.6% (inactive)
